Values after ≈ are worked out from the molar mass of the structure shown.
Legend:
[1] = tested on: Staphylococcus aureus; test: Antimicrobial activity against Staphylococcus aureus ST239 incubated for 20 hrs by microdilution method; format: functional; details: CN79, 20 h
In short: (§1)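 MIC determined by microdilution following Clinical & Laboratory Standards Institute (CLSI) guidelines, read in µg/mL, against a panel of hospital- and community-acquired MRSA strains.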

[2] = tested on: Staphylococcus aureus; test: Antimicrobial activity against Staphylococcus aureus HA W231 ST45 incubated for 20 hrs by microdilution method; format: functional; details: HA W231 ST45, 20 h; in short: as §1
[3] = tested on: Staphylococcus aureus; test: microbe, parasite or virus in culture; details: ATCC 29213, 20 h
[4] = tested on: Enterococcus casseliflavus; test: Antimicrobial activity against Enterococcus casseliflavus ATCC 25788 incubated for 20 hrs by microdilution method; format: functional; details: ATCC 25788, 20 h
In short: (§2)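 Broth microdilution MIC testing done following CLSI guidelines.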

[5] = Therapeutic index, ratio of CC50 for human HaCaT cells to 1/2 times MIC for Staphylococcus aureus ATCC 25923; format: toxicity; details: read-out: TI
[6] = tested on: Streptococcus pyogenes; test: Antimicrobial activity against Streptococcus pyogenes ATCC 19615 incubated for 20 hrs by microdilution method; format: functional; details: ATCC 19615, 20 h; in short: as §2
[7] = Cytotoxicity against human A549 cells assessed as reduction in cell viability after 48 to 72 hrs by MTT assay; format: cell-based
[8] = Cytotoxicity against human HaCaT cells assessed as reduction in cell viability after 48 to 72 hrs by MTT assay; format: cell-based
[9] = tested on: Staphylococcus aureus; test: Antimicrobial activity against Staphylococcus aureus USA300/ST8 incubated for 20 hrs by microdilution method; details: USA300 ST8, 20 h
[10] = tested on: Staphylococcus epidermidis; test: Antimicrobial activity against Staphylococcus epidermidis ATCC 12228 incubated for 20 hrs by microdilution method; format: functional; details: ATCC 12228, 20 h; in short: as §2
[11] = tested on: Staphylococcus aureus; test: Antimicrobial activity against CA-methicillin-resistant Staphylococcus aureus W48 ST217 incubated for 20 hrs by microdilution method; details: W48 ST217, 20 h
[12] = tested on: Staphylococcus aureus; test: Antimicrobial activity against Staphylococcus aureus ST22 11B086169 incubated for 20 hrs by microdilution method; format: functional; details: ST22 11B086169, 20 h; in short: as §1
[13] = tested on: Staphylococcus aureus; test: Antimicrobial activity against CA-methicillin-resistant Staphylococcus aureus W47 ST30 incubated for 20 hrs by microdilution method; format: functional; details: W47 ST30, 20 h; in short: as §1
[14] = tested on: Streptococcus pneumoniae; test: Antimicrobial activity against Streptococcus pneumoniae ATCC 49619 incubated for 20 hrs by microdilution method; format: functional; details: ATCC 49619, 20 h; in short: as §2
[15] = tested on: Staphylococcus aureus; test: Antimicrobial activity against Staphylococcus aureus ATCC BAA44 incubated for 20 hrs by microdilution method; format: functional; details: ATCC BAA44, 20 h; in short: as §1
[16] = tested on: Bacillus subtilis; test: Inhibition of N-terminal LgBiT-fused Bacillus subtilis NusB expressed in Escherichia coli BL21(DE3)pLysS interaction with C- terminal SmBiT-fused Bacillus subtilis NusE expressed in Escherichia coli BL21(DE3)pLysS at 100 uM preincubated for 10 mins followed by NusE addition and measured after 10 mins by nano-glo luciferase assay relative to control
In short: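 NusB and NusE were mixed 1:1 at 1 µM in PBS, with compound at 100 µM. The read-out was percent inhibition of the NusB-NusE interaction.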

[17] = tested on: Streptococcus agalactiae; test: Antimicrobial activity against Streptococcus agalactiae ATCC 12386 incubated for 20 hrs by microdilution method; format: functional; details: ATCC 12386, 20 h; in short: as §2
[18] = Therapeutic index, ratio of CC50 for human A549 cells to 1/2 times MIC for Staphylococcus aureus ATCC 25923; format: toxicity; details: read-out: TI
[19] = tested on: Staphylococcus aureus; test: Antimicrobial activity against CA-methicillin-resistant Staphylococcus aureus W4 ST338 incubated for 20 hrs by microdilution method; format: functional; details: W4 ST338, 20 h; in short: as §1
[20] = microbe, parasite or virus in culture; details: Enterobacter cloacae, ATCC 13047, 20 h
[21] = Antimicrobial activity against Staphylococcus saprophyticus ATCC 15305 incubated for 20 hrs by microdilution method; format: functional, Staphylococcus saprophyticus subsp. saprophyticus; details: ATCC 15305, 20 h; in short: as §2
[22] = tested on: Staphylococcus aureus; test: microbe, parasite or virus in culture; details: ATCC 25923, 20 h
[23] = tested on: Pseudomonas aeruginosa; test: Antimicrobial activity against Pseudomonas aeruginosa ATCC 27853 incubated for 20 hrs by microdilution method; format: functional; details: ATCC 27853, 20 h; in short: as §2
[24] = tested on: Enterococcus faecium; test: Antimicrobial activity against Enterococcus faecium ATCC 19433 incubated for 20 hrs by microdilution method; format: functional; details: ATCC 19433, 20 h; in short: as §2
[25] = tested on: Staphylococcus aureus; test: Antimicrobial activity against CA-methicillin-resistant Staphylococcus aureus W46 ST59 incubated for 20 hrs by microdilution method; details: W46 ST59, 20 h
[26] = tested on: Staphylococcus aureus; test: Antimicrobial activity against Staphylococcus aureus HA W235 ST5 incubated for 20 hrs by microdilution method; format: functional; details: HA W235 ST5, 20 h; in short: as §1
[27] = tested on: Staphylococcus aureus; test: Antimicrobial activity against CA-methicillin-resistant Staphylococcus aureus W45 ST59 incubated for 20 hrs by microdilution method; details: W45 ST59, 20 h
[28] = tested on: Staphylococcus aureus; test: Antimicrobial activity against Staphylococcus aureus ATCC BAA43 incubated for 20 hrs by microdilution method; format: functional; details: ATCC BAA43, 20 h; in short: as §1
[29] = tested on: Acinetobacter baumannii; test: Antimicrobial activity against Acinetobacter baumannii ATCC 19606 incubated for 20 hrs by microdilution method; format: functional; details: ATCC 19606 = CIP 70.34 = JCM 6841, 20 h; in short: as §2

Row | SMILES | MIC [3] [mg/L] | MIC [4] [mg/L] | selectivity ratio [5] | CC50 [7] [µM] | CC50 [8] [µM] | MIC [14] [mg/L] | inhibition [16] [%] | MIC [17] [mg/L] | selectivity ratio [18] | MIC [20] [mg/L] | MIC [21] [mg/L] | MIC [22] [mg/L] | MIC [23] [mg/L] | MIC [24] [mg/L] | MIC [29] [mg/L] | further results
1 | O=[N+]([O-])c1ccc(O)c(CNc2ccccc2C(F)(F)F)c1 | 2 (≈ 6.41 µM) | 64 (≈ 205 µM) | 6 | 20 | 18.3 | 8 (≈ 25.6 µM) | 61.5 | 16 (≈ 51.2 µM) | 6 | 256 (≈ 820 µM) | 4 (≈ 12.8 µM) | 2 (≈ 6.41 µM) | > 256 | 8 (≈ 25.6 µM) | 128 (≈ 410 µM) | MIC [1]: 4 mg/L (≈ 12.8 µM); MIC [2]: 4 mg/L (≈ 12.8 µM); MIC [6]: 16 mg/L (≈ 51.2 µM); MIC [9]: 2 mg/L (≈ 6.41 µM); MIC [10]: 2 mg/L (≈ 6.41 µM); MIC [11]: 2 mg/L (≈ 6.41 µM); MIC [12]: 4 mg/L (≈ 12.8 µM); MIC [13]: 4 mg/L (≈ 12.8 µM); MIC [15]: 4 mg/L (≈ 12.8 µM); MIC [19]: 2 mg/L (≈ 6.41 µM); MIC [25]: 2 mg/L (≈ 6.41 µM); MIC [26]: 2 mg/L (≈ 6.41 µM); MIC [27]: 4 mg/L (≈ 12.8 µM); MIC [28]: 4 mg/L (≈ 12.8 µM)
2 | C#Cc1cccc(NCc2cc(Cl)cc(Cl)c2O)c1 | 4 (≈ 13.7 µM) | – | 32 | 112 | 108 | 256 (≈ 876 µM) | 50.6 | – | 33 | > 256 | – | 2 (≈ 6.85 µM) | > 256 | 32 (≈ 110 µM) | > 256 | –
3 | O=[N+]([O-])c1ccc(O)c(/C=N/c2cccc(Cl)c2)c1 | 16 (≈ 57.8 µM) | – | 69 | 274 | 250 | 64 (≈ 231 µM) | 66.5 | – | 76 | > 256 | – | 2 (≈ 7.23 µM) | > 256 | > 256 | 256 (≈ 925 µM) | –
4 | O=[N+]([O-])c1ccc(O)c(/C=N/c2ccccc2Cl)c1 | 16 (≈ 57.8 µM) | – | 96 | 432 | 347 | 64 (≈ 231 µM) | 45.7 | – | 119 | > 256 | – | 2 (≈ 7.23 µM) | > 256 | > 256 | 256 (≈ 925 µM) | –
5 | O=C(O)c1cn(C2CC2)c2cc(N3CCNCC3)c(F)cc2c1=O [CIPROFLOXACIN] | 0.5 to 1 (≈ 1.51 to 3.02 µM) | 4 (≈ 12.1 µM) | – | – | – | – | – | 4 (≈ 12.1 µM) | – | – | 0.5 (≈ 1.51 µM) | 0.5 to 1 (≈ 1.51 to 3.02 µM) | – | 4 (≈ 12.1 µM) | 2 (≈ 6.04 µM) | MIC [1]: 4 mg/L (≈ 12.1 µM); MIC [2]: 2 mg/L (≈ 6.04 µM); MIC [6]: 0.5 mg/L (≈ 1.51 µM); MIC [9]: 4 mg/L (≈ 12.1 µM); MIC [10]: 0.0625 mg/L (≈ 0.189 µM); MIC [11]: 4 mg/L (≈ 12.1 µM); MIC [12]: 4 mg/L (≈ 12.1 µM); MIC [13]: 0.5 mg/L (≈ 1.51 µM); MIC [15]: 4 mg/L (≈ 12.1 µM); MIC [19]: 0.5 mg/L (≈ 1.51 µM); MIC [25]: 0.25 mg/L (≈ 0.754 µM); MIC [26]: 4 mg/L (≈ 12.1 µM); MIC [27]: 0.25 mg/L (≈ 0.754 µM); MIC [28]: 2 mg/L (≈ 6.04 µM)
6 | CN[C@H](CC(C)C)C(=O)N[C@H]1C(=O)N[C@@H](CC(N)=O)C(=O)N[C@H]2C(=O)N[C@H]3C(=O)N[C@H](C(=O)N[C@H](C(=O)O)c4cc(O)cc(O)c4-c4cc3ccc4O)[C@H](O)c3ccc(c(Cl)c3)Oc3cc2cc(c3O[C@@H]2O[C@H](CO)[C@@H](O)[C@H](O)[C@H]2O[C@H]2C[C@](C)(N)[C@H](O)[C@H](C)O2)Oc2ccc(cc2Cl)[C@H]1O [VANCOMYCIN] | – | 4 (≈ 2.76 µM) | – | – | – | 0.5 (≈ 0.345 µM) | – | 0.5 (≈ 0.345 µM) | – | > 256 | 1 (≈ 0.69 µM) | 1 to 2 (≈ 0.69 to 1.38 µM) | > 256 | – | > 256 | –
7 | Cc1onc(-c2ccccc2)c1C(=O)N[C@@H]1C(=O)N2[C@@H]1SC(C)(C)[C@@H]2C(=O)O [OXACILLIN] | 0.25 (≈ 0.623 µM) | 32 (≈ 79.7 µM) | – | – | – | 2 (≈ 4.98 µM) | – | 0.5 (≈ 1.25 µM) | – | > 256 | 1 (≈ 2.49 µM) | 0.5 to 1 (≈ 1.25 to 2.49 µM) | > 256 | 16 (≈ 39.9 µM) | > 256 | MIC [1]: > 256 mg/L; MIC [2]: 4 mg/L (≈ 9.96 µM); MIC [6]: 0.0625 mg/L (≈ 0.156 µM); MIC [9]: 32 mg/L (≈ 79.7 µM); MIC [10]: 0.25 mg/L (≈ 0.623 µM); MIC [11]: 64 mg/L (≈ 159 µM); MIC [12]: 64 mg/L (≈ 159 µM); MIC [13]: 4 mg/L (≈ 9.96 µM); MIC [15]: > 256 mg/L; MIC [19]: 0.5 mg/L (≈ 1.25 µM); MIC [25]: 8 mg/L (≈ 19.9 µM); MIC [26]: > 256 mg/L; MIC [27]: 8 mg/L (≈ 19.9 µM); MIC [28]: > 256 mg/L
8 | O=C(O)c1cccc(/N=C/c2cc([N+](=O)[O-])ccc2O)c1 | 16 (≈ 55.9 µM) | – | – | – | – | 16 (≈ 55.9 µM) | 78.5 | – | – | > 256 | – | 4 (≈ 14 µM) | > 256 | > 256 | 64 (≈ 224 µM) | –
9 | O=[N+]([O-])c1ccc(O)c(/C=N/c2ccccc2O)c1 | 16 (≈ 62 µM) | – | – | – | – | 64 (≈ 248 µM) | 57.7 | – | – | > 256 | – | 4 (≈ 15.5 µM) | > 256 | > 256 | 128 (≈ 496 µM) | –
10 | O=[N+]([O-])c1ccc(O)c(CNc2cccc(C(F)(F)F)c2)c1 | 4 (≈ 12.8 µM) | – | – | – | – | 16 (≈ 51.2 µM) | 61.7 | – | – | 256 (≈ 820 µM) | – | 4 (≈ 12.8 µM) | > 256 | 16 (≈ 51.2 µM) | 64 (≈ 205 µM) | –
11 | C#Cc1cccc(NCc2cccc([N+](=O)[O-])c2O)c1 | 16 (≈ 59.6 µM) | – | – | – | – | 256 (≈ 954 µM) | 64.5 | – | – | > 256 | – | 128 (≈ 477 µM) | > 256 | > 256 | > 256 | –
